For data set [1], the system named is Nc1ncnc2c1ncn2[C@H]1C[C@H](O)[C@@H](COP(=O)(O)OP(=O)(O)OP(=O)(O)O)O1. The data set can be described thus: Substrate Activity against HIV-1 reverse transcriptase (RT M184I). An outline of the steps:
(§1)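 Purified recombinant HIV-1 RT M184V or M184I was assayed on MS2 RNA/22A primer at 37 °C (pH 7.8 Tris, 6 mM MgCl2, 150 mM KCl, 0.01% Triton X-100) with [3H]dATP as the only nucleotide substrate. Aliquots were taken 4–5 times onto DE81 filters and counted by scintillation. Km was taken from the Lineweaver–Burk plot without inhibitor.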

Data set [2] concerns Human immunodeficiency virus 1. The data set can be described thus: Antiviral selectivity against HIV-1 virus; Significant activity. The format is functional, organism-based.
Data set [3] is described as follows: Ratio of inhibitory activity of compound to that of substrate activity of dATP against RT M184V enzyme was determined. An outline of the steps:
(§2)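 Recombinant HIV-1 RT (wild-type, M184V or M184I) was expressed in E. coli JM109 with 1 mM IPTG for 5 h, then purified on Q and SP columns to >90% purity. Assay used MS2 RNA/22A DNA primer in 50 mM Tris-HCl pH 7.8, 6 mM MgCl2, 150 mM KCl and 0.01% Triton X-100. Synthesis was distributive, with [3H]dATP as the only nucleotide, at 37 °C. Timed aliquots were spotted on DE81 and counted by scintillation. Ki came from the abscissa intercept of the Lineweaver–Burk replot. Ratio was Ki over dATP Km.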

The nature of data set [4]: Ratio of inhibitory activity of compound to that of substrate activity of dATP against RT wt enzyme was determined. A digest of the protocol: as §2
A short description of data set [5]: Ratio of inhibitory activity of compound to that of substrate activity of dATP against RT M184I enzyme was determined. A digest of the protocol: as §2
Data set [6] deals with Nc1ncnc2c1ncn2[C@H]1C[C@H](O)[C@@H](COP(=O)(O)OP(=O)(O)OP(=O)(O)O)O1. Put plainly: Substrate Activity against HIV-1 reverse transcriptase (RT M184V). An outline of the steps: as §1
The subject of data set [7] is Human alphaherpesvirus 3. The data set can be described thus: Antiviral selectivity against varicella zoster virus; exhibited wide range selectivity. The format is functional, organism-based.
Data set [8] has as its system Human immunodeficiency virus 1. Put plainly: Antiviral selectivity against HIV-1 virus; exhibited wide range selectivity. The format is functional, organism-based.
Data set [9] concerns Human betaherpesvirus 5. The data set can be described thus: Antiviral selectivity against HCMV virus; exhibited wide range selectivity. The class given is functional, organism-based.
The test system of data set [10] is Human gammaherpesvirus 4. The data set can be described thus: Antiviral selectivity against EB virus; exhibited wide range selectivity. The format is functional, organism-based.
The test system of data set [11] is Human gammaherpesvirus 4. Put plainly: Antiviral selectivity against […]; Inactive. The format is functional, organism-based.
Data set [12] deals with Human immunodeficiency virus 1. The data set can be described thus: Antiviral selectivity against HIV-1 virus; Inactive. The class given is functional, organism-based.
In data set [13] the test system is Human betaherpesvirus 5. The data set can be described thus: Antiviral selectivity against HCMV virus; Inactive. The class given is functional, organism-based.
In data set [14] the test system is Human alphaherpesvirus 3. Put plainly: Antiviral selectivity against varicella zoster virus; Inactive. The format is functional, organism-based.

The source of these data is ChEMBL document CHEMBL1145749, “Inhibition of human immunodeficiency virus reverse transcriptase by synadenol triphosphate and its E-isomer” (J Med Chem, 2003).

Active and inactive are the calls of the source. The calls are words filed in the database; no cut-off is given here.

As to “Human immunodeficiency virus type 1 reverse transcriptase (Human immunodeficiency virus 1), Q72547 M184I”, in data set [1], the Michaelis-Menten constant (Km) is 0.38 µM.
On to `COC(=O)C(C)NP(=O)(OCC1C/C1=C\n1cnc2c(N)ncnc21)Oc1ccccc1` (stereo not given), for which the Anti-HIV activity entry in data set [2] is “Significant activity”.
For `Nc1ncnc2c1ncn2/C=C1/CC1COP(=O)(O)OP(=O)(O)OP(=O)(O)O` (stereo not given), the Ki/Km in data set [3] was 4.5; in data set [4] it was 0.8; in data set [5] it was 6.3.
For the compound “Human immunodeficiency virus type 1 reverse transcriptase (Human immunodeficiency virus 1), Q72547 M184V”, in data set [6], the Michaelis constant (Km) was found to be 0.38 µM.
Turning to `Nc1ncnc2c1ncn2/C=C1/CC1CO` (stereo not given), the Antiviral selectivity entry (with Human alphaherpesvirus 3 [7]; in data set [8]; in the data set on Human betaherpesvirus 5 [9]; in the data set with Human gammaherpesvirus 4 [10]) was “exhibited wide range selectivity” in each case.
On to `Nc1ncnc2c1ncn2[C@H]1CC[C@@H](COP(=O)(O)OP(=O)(O)OP(=O)(O)O)O1`, for which the Ki/Km came out at 1.3 in [3], 1.2 in [4] and 3.2 in data set [5].
For `Nc1ncnc2c1ncn2/C=C1\CC1CO` (stereo not given), the IA result (with Human gammaherpesvirus 4 [11]; in data set [12]; in the data set on Human betaherpesvirus 5 [13]; in the data set with Human alphaherpesvirus 3 [14]) was “inactive” in each case.
Consider `Nc1ncnc2c1ncn2/C=C1\CC1COP(=O)(O)OP(=O)(O)OP(=O)(O)O` (stereo not given), for which the Ki/Km in [3] is 137; in data set [4] it was 25; in data set [5], 187.

Usually Km stands for the concentration of substrate that gives half-maximal velocity.
